ChEMBL document CHEMBL4004822, “Thienopyrimidinone Based Sirtuin-2 (SIRT2)-Selective Inhibitors Bind in the Ligand Induced Selectivity Pocket” (J Med Chem, 2017)

The molecules below were run against T1, NAD-dependent protein deacetylase sirtuin-2 (Homo sapiens) (UniProt Q8IXJ6) (assay: Inhibition of recombinant human C-terminal His-tagged SIRT2 (50 to 389 end residues) expressed in Escherichia coli at 10 uM using p53 derived (379 to 382 residues) fluorogenic peptide substrate RHKK(Ac)-AMC preincubated for 10 mins followed by substrate addition in presence of NAD+ by fluorescence assay relative to control).
T1 sequence (whole entry): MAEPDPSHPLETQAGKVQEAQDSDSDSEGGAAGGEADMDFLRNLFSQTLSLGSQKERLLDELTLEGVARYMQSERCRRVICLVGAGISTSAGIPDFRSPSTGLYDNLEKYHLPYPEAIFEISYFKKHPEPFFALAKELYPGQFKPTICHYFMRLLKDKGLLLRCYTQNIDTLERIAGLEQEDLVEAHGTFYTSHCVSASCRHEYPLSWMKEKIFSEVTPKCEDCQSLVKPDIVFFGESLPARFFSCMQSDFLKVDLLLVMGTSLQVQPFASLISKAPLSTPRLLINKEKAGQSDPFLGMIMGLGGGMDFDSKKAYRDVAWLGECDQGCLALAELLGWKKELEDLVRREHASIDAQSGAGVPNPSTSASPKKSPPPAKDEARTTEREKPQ
Summary of the method: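 Two-step fluorogenic assay with p53 379–382 RHKK(Ac)-AMC. Compound (from 10 mM DMSO stock) preincubated ~10 min with human SIRT before substrate addition. Developer then releases fluorophore, read at ex 360/em 460 nm.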

Row | Structure (SMILES) | inhibition
1 | COc1cccc(NC2CCc3c(sc4ncn(Cc5cccc(-c6ccccc6)c5)c(=O)c34)C2)c1 (centres undefined) | 30%
2 | O=c1c2c3c(sc2ncn1Cc1ccc2ccccc2c1)CC(NCCN1CCCC1)CC3 (centres undefined) | 52%
3 | COc1cccc(Cn2cnc3sc4c(c3c2=O)CCC(NCc2ccc(OC)nc2)C4)c1 (centres undefined) | 28%
4 | O=c1c2c3c(sc2ncn1Cc1ccc2ccccc2c1)CC(NCc1ccc(Cl)cc1)CC3 (centres undefined) | 49%
5 | O=c1c2c3c(sc2ncn1Cc1cccc2cccnc12)CC(NCc1ccccc1F)CC3 (centres undefined) | 49%
6 | O=c1c2c3c(sc2ncn1Cc1cccc2cccnc12)CC(NCC1CCOC1)CC3 (centres undefined) | 60%
7 | CC(=O)NCCNC1CCc2c(sc3ncn(Cc4cccc(-c5ccccc5)c4)c(=O)c23)C1 (centres undefined) | 65%
8 | O=c1c2c3c(sc2ncn1Cc1cccc(-c2ccccc2)c1)CC(NC1CCc2ccccc21)CC3 (centres undefined) | 45%
9 | Cc1ccc(NC2CCc3c(sc4ncn(Cc5ccc6ccccc6c5)c(=O)c34)C2)cc1 (centres undefined) | 29%
10 | O=c1c2c3c(sc2ncn1Cc1cccc2cccnc12)CC(NCC1CCCO1)CC3 (centres undefined) | 58%
11 | COc1cccc(Cn2cnc3sc4c(c3c2=O)CCC(NCc2cncnc2)C4)c1 (centres undefined) | 18%
12 | O=c1c2c3c(sc2ncn1Cc1cccc(-c2ccccc2)c1)CC(NCc1ccccc1Cl)CC3 (centres undefined) | 39%
13 | O=c1c2c3c(sc2ncn1Cc1ccccc1)CC(NCc1ccco1)CC3 (centres undefined) | 33%
14 | O=c1c2c3c(sc2ncn1Cc1cccc2cccnc12)CC(NC1CCCC1)CC3 (centres undefined) | 30%
15 | O=c1c2c3c(sc2ncn1Cc1cccc2cccnc12)CC(Nc1ccc2c(c1)OCO2)CC3 (centres undefined) | 76%
16 | COc1cccc(Cn2cnc3sc4c(c3c2=O)CCC(NC2CCc3ccccc32)C4)c1 (centres undefined) | 64%
17 | O=c1c2c3c(sc2ncn1Cc1cccc2ccccc12)CC(NC1CCc2ccccc21)CC3 (centres undefined) | 58%
18 | N#Cc1ccc(CNC2CCc3c(sc4ncn(Cc5ccc6ccccc6c5)c(=O)c34)C2)cc1 (centres undefined) | 67%
19 | O=c1c2c3c(sc2ncn1Cc1cccc(-c2ccccc2)c1)CC(NCc1cccc(F)c1)CC3 (centres undefined) | 63%
20 | O=c1c2c3c(sc2ncn1Cc1ccc2ccccc2c1)CC(NC1CCCc2ccccc21)CC3 (centres undefined) | 37%
21 | COc1ccc2ccccc2c1Cn1cnc2sc3c(c2c1=O)CCC(NC1CCc2ccccc21)C3 (centres undefined) | 59%
22 | Cc1nn(C)c(C)c1CNC1CCc2c(sc3ncn(Cc4cccc5cccnc45)c(=O)c23)C1 (centres undefined) | 74%

Row | Structure (SMILES) | inhibition
23 | CC(=O)NCCNC1CCc2c(sc3ncn(Cc4cccc5cccnc45)c(=O)c23)C1 (centres undefined) | 28%
24 | O=c1c2c3c(sc2ncn1Cc1cccc2ccccc12)CC(NC1CCCC1)CC3 (centres undefined) | 61%
25 | COc1cccc(Cn2cnc3sc4c(c3c2=O)CCC(NCC2CCCCC2)C4)c1 (centres undefined) | 62%
26 | O=c1c2c3c(sc2ncn1Cc1ccc2ccccc2c1)CC(NCCN1CCOCC1)CC3 (centres undefined) | 47%
27 | COc1ccc2ccccc2c1Cn1cnc2sc(CCNCC3CCOC3)c(C)c2c1=O (centres undefined) | 65%
28 | COc1cccc(Cn2cnc3sc4c(c3c2=O)CCC(NCc2c(C)nn(C)c2C)C4)c1 (centres undefined) | 14%
29 | COCCNC1CCc2c(sc3ncn(Cc4cccc(-c5ccccc5)c4)c(=O)c23)C1 (centres undefined) | 70%
30 | O=c1c2c3c(sc2ncn1Cc1cccc2ccccc12)CC(NC1CCOCC1)CC3 (centres undefined) | 59%
31 | COc1ccc2ccccc2c1Cn1cnc2sc3c(c2c1=O)CCC(NC1CCCc2ccccc21)C3 (centres undefined) | 34%
32 | O=c1c2c3c(sc2ncn1Cc1ccccc1)CC(NCCc1ccncc1)CC3 (centres undefined) | 18%
33 | COc1ccccc1NC1CCc2c(sc3ncn(Cc4cccc(-c5ccccc5)c4)c(=O)c23)C1 (centres undefined) | 26%
34 | COc1cccc(Cn2cnc3sc4c(c3c2=O)CCC(NCc2ccco2)C4)c1 (centres undefined) | 33%
35 | COc1ccc2ccccc2c1Cn1cnc2sc(CCN)c(C)c2c1=O | 25%
36 | COc1cccc(Cn2cnc3sc4c(c3c2=O)CCC(NCc2ccccn2)C4)c1 (centres undefined) | 18%
37 | O=c1c2c3c(sc2ncn1Cc1ccc2ccccc2c1)CC(NCc1cccc(F)c1)CC3 (centres undefined) | 56%
38 | COc1cccc(CNC2CCc3c(sc4ncn(Cc5cccc(OC)c5)c(=O)c34)C2)c1 (centres undefined) | 58%
39 | O=c1c2c3c(sc2ncn1Cc1cccc(-c2ccccc2)c1)CC(NCc1ccccc1F)CC3 (centres undefined) | 43%
40 | COc1ccccc1CCNC1CCc2c(sc3ncn(Cc4cccc(-c5ccccc5)c4)c(=O)c23)C1 (centres undefined) | 65%
41 | COc1ccc(CNC2CCc3c(sc4ncn(Cc5cccc(OC)c5)c(=O)c34)C2)cc1 (centres undefined) | 71%
42 | COc1ccc2ccccc2c1Cn1cnc2sc(CCNCc3ccc(C#N)cc3)c(C)c2c1=O | 51%
43 | COc1cccc(Cn2cnc3sc4c(c3c2=O)CCC(NCCc2cccnc2)C4)c1 (centres undefined) | 40%
44 | O=c1c2c3c(sc2ncn1Cc1cccc2ccccc12)CC(NC1CCCc2ccccc21)CC3 (centres undefined) | 51%

The remaining lines, values ahead:

Row | inhibition | Structure (SMILES)
45 | 25% | COc1cccc(NC2CCc3c(sc4ncn(Cc5ccc(OC)c6ccccc56)c(=O)c34)C2)c1 (centres undefined)
46 | 22% | COc1ccccc1NC1CCc2c(sc3ncn(Cc4cccc5ccccc45)c(=O)c23)C1 (centres undefined)
47 | 71% | O=c1c2c3c(sc2ncn1Cc1cccc2ccccc12)CC(NCc1ccccc1F)CC3 (centres undefined)
48 | 65% | O=c1c2c3c(sc2ncn1Cc1cccc2ccccc12)CC(NCc1cccc(F)c1)CC3 (centres undefined)
49 | 76% | COc1ccc(Cn2cnc3sc4c(c3c2=O)CCC(NCCN2CCOCC2)C4)c2ccccc12 (centres undefined)
50 | 67% | O=c1c2c3c(sc2ncn1Cc1ccccc1)CC(NCc1ccccc1Cl)CC3 (centres undefined)
51 | 59% | COc1ccc(Cn2cnc3sc4c(c3c2=O)CCC(NCc2cccc(F)c2)C4)c2ccccc12 (centres undefined)
52 | 41% | Cc1cccc(NC2CCc3c(sc4ncn(Cc5cccc6ccccc56)c(=O)c34)C2)c1 (centres undefined)
53 | 63% | COc1ccccc1CCNC1CCc2c(sc3ncn(Cc4cccc5cccnc45)c(=O)c23)C1 (centres undefined)
54 | 46% | COc1cccc(NC2CCc3c(sc4ncn(Cc5cccc6ccccc56)c(=O)c34)C2)c1 (centres undefined)
55 | 64% | O=c1c2c3c(sc2ncn1Cc1cccc2ccccc12)CC(NCc1ccc(Cl)cc1)CC3 (centres undefined)
56 | 60% | O=c1c2c3c(sc2ncn1Cc1cccc2ccccc12)CC(NCc1cccc(Cl)c1)CC3 (centres undefined)
57 | 65% | COc1ccccc1CCNC1CCc2c(sc3ncn(Cc4c(OC)ccc5ccccc45)c(=O)c23)C1 (centres undefined)
58 | 40% | COc1ccc2ccccc2c1Cn1cnc2sc3c(c2c1=O)CCC(NCc1ccc(Cl)cc1)C3 (centres undefined)
59 | 46% | O=c1c2c3c(sc2ncn1Cc1cccc2ccccc12)CC(NCc1ccccc1Cl)CC3 (centres undefined)
60 | 40% | COc1ccc2ccccc2c1Cn1cnc2sc3c(c2c1=O)CCC(NCc1ccccc1Cl)C3 (centres undefined)
61 | 69% | COc1ccccc1CCNC1CCc2c(sc3ncn(Cc4ccc(OC)c5ccccc45)c(=O)c23)C1 (centres undefined)
62 | 60% | COc1ccccc1CNC1CCc2c(sc3ncn(Cc4cccc5ccccc45)c(=O)c23)C1 (centres undefined)
63 | 41% | COc1ccc(NC2CCc3c(sc4ncn(Cc5ccc(OC)c6ccccc56)c(=O)c34)C2)cc1 (centres undefined)
64 | 66% | N#Cc1ccc(CNC2CCc3c(sc4ncn(Cc5cccc6ccccc56)c(=O)c34)C2)cc1 (centres undefined)
65 | 66% | O=c1c2c3c(sc2ncn1Cc1cccc(-c2ccccc2)c1)CC(NCc1cccs1)CC3 (centres undefined)
66 | 27% | COc1ccc2ccccc2c1Cn1cnc2sc3c(c2c1=O)CCC(Nc1cccc(C)c1)C3 (centres undefined)
67 | 58% | COc1ccc(Cn2cnc3sc4c(c3c2=O)CCC(NCCNC(C)=O)C4)c2ccccc12 (centres undefined)
68 | 71% | COc1ccc(Cn2cnc3sc4c(c3c2=O)CCC(NCc2cccs2)C4)c2ccccc12 (centres undefined)
69 | 35% | COCCNC1CCc2c(sc3ncn(Cc4cccc5ccccc45)c(=O)c23)C1 (centres undefined)
